Experimental findings from PubChem BioAssay are described below.

Activity calls are given as the source filed them.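 Rule for the calls, unless noted: active = inhibition of the reporter signal at or above 50%; inactive = inhibition below 50%.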

The nature of test [1]: inhibitors of TNFa-induced NFkB p65 translocation, primary screen, imaging, HUVEC, MLSMR starter and 10KST1 sets (AID 438;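 active = inhibition above 20% together with a positive visual image hit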;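 note: compound added about 3h40 before a 20 min TNFalpha stimulation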;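 for inhibition: signal is the nuclear over cytoplasmic p65 intensity ratio per well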). The conditions noted are these: HUVEC TNFa-induced p65 nuclear translocation; cell count: measured here: nuclei count (cytotoxicity indicator), at 2.08 µM; inhibition: at 2 µM, stronger effect = higher value, 0% TNFa-plus-vehicle, 100% no-TNFa wells.
The nature of test [2]: inhibitors of mutant huntingtin aggregation, primary screen, imaging, exon1htt(103Q)mCFP cells, high-content imaging (AID 483;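 active = visual image review flags a hit and inhibition of aggregation exceeds 20%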;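 note: compound exposure lasted 3 days before fixation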;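 for nuclei count: percent of the per-plate median nuclei count of sample wells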). The following applies: exon1htt(103Q)mCFP cell line, aggregate imaging, at 2 µM; inhibition of aggregation: stronger effect = higher value; nuclei count: measured here: cell count, toxicity.
Test [3] is described as follows: inhibitors of E-selectin induction by TNFa, primary screen, imaging, HUVEC, immunofluorescence, MLSMR starter and 10KST1 sets (AID 487;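 active = visually confirmed hit in the image check and inhibition above 20%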;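 for inhibition: signal is fraction of cell area covered by stained E-selectin grains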;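 for nuclei count: 100% = median nuclei count of all wells on the same plate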). The conditions noted are these: HUVEC TNFalpha-induced E-selectin immunofluorescence imaging, at 2 µM; inhibition: stronger effect = higher value; nuclei count: measured here: cell number, toxicity.
Test [4] has as its target Voltage-gated potassium channel subunit beta-2 (Rattus norvegicus) (UniProt P62483). In words: KvBeta enzyme negative modulators, primary screen, biochemical, NADPH fluorescence (AID 622;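 active = fluorescence slope higher than the sample average by over 3 SD, cut at about -0.22 in these data, passing the limit was not always enough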;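 note: slope of raw intensity against log time taken from 70 to 1610 s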). The following applies: recombinant KvBeta, 4-cyanobenzaldehyde reduction, at 10 µM, stronger effect = higher value.
For test [5] the target is unchanged. In words: KvBeta positive modulators, primary screen, biochemical, NADPH fluorescence (AID 623;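 active = NADPH fluorescence slope more negative than the mean of all samples by about 3 SD, 99.7% confidence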;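 note: fluorescence intensity change per second fitted from 20 to 320 s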). The following applies: Recombinant KvBeta, NADPH fluorescence decrease slope, 10 min; at 10 µM; stronger effect = lower value.
The target in test [6] is Muscarinic acetylcholine receptor M4 (Homo sapiens) (UniProt P08173). Briefly: compounds altering M4/GIRK thallium flux, either direction, primary screen, M4 allosteric agonist project, cell-based, HEK293 M4/GIRK, BTC-AM (AID 625;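 active = fluorescence slope after compound addition differing from the mean of all tested samples at 99.7% confidence, mostly higher but some lower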;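 note: thallium influx through GIRK channels coupled to M4 in HEK293 cells with BTC-AM dye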). The conditions noted are these: at 10 µM, actives lie on both sides. In outline:
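Material – HEK293 cells with M4 receptor and GIRK channels · Buffer or medium – pH 7.3 thallium assay buffer · Doses – one dose, 10 µM final · Timing – cells overnight at 37 °C, BTC-AM loading 1 h, reads 2 min total · Measured by – kinetic fluorescence with BTC-AM dye · Controls – carbachol and DMSO controls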

Test [7] can be described thus: inhibitors of Sendai virus-induced IRF3 signaling, primary screen, TLR/RLR signaling modifier project, cell-based, Sendai virus stimulus, luciferase, 10K MLSCN set (AID 602276;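 active = inhibition at or above 50% at 10 µM; inactive = inhibition below 50%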;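 note: firefly luciferase from ISG56 promoter only with Renilla not read in this screen; 0% = Sendai virus plus DMSO and 100% = medium plus DMSO without virus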). The following applies: HEK293 RL24 IRF3 luciferase reporter, at 10 µM, stronger effect = higher value.
A short description of test [8]: inhibitors of poly I:C-induced TLR3 signaling, primary screen, cell-based, poly I:C stimulus, luciferase, 10K MLSCN set (AID 602277). The conditions noted are these: HEK293-TLR3 RL24 IRF3 luciferase reporter, at 10 µM, stronger effect = higher value.

Chain of Voltage-gated potassium channel subunit beta-2 (Rattus norvegicus) (P62483 whole entry, looked up): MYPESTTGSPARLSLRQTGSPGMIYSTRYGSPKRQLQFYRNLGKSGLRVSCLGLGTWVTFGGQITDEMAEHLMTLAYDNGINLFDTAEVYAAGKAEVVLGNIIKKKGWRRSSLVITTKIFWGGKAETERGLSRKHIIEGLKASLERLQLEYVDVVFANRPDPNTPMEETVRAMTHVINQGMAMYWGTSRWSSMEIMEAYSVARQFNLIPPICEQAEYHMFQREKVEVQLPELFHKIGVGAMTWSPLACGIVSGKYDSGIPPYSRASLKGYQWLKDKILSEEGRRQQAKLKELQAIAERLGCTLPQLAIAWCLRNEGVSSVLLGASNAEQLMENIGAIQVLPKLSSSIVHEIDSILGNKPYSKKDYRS
Chain of Muscarinic acetylcholine receptor M4 (Homo sapiens) (P08173 whole entry, looked up): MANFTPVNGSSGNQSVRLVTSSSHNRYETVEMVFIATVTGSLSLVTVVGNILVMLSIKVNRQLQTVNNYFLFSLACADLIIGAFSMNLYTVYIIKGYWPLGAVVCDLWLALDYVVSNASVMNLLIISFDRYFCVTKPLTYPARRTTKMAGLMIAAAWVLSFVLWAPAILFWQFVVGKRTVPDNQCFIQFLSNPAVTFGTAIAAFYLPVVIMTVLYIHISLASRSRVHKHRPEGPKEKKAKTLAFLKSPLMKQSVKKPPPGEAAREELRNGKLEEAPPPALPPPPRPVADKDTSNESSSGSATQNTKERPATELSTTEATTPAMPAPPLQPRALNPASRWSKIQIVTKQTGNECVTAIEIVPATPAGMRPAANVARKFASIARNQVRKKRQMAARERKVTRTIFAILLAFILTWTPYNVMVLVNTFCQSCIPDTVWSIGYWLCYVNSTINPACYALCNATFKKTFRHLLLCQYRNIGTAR

Turning to `Cc1cc2c(c(=O)n1CCN(C)C)C(c1ccncc1)C(C#N)=C(N)O2` (centres undefined), the cell count in test [1] is 552. In addition, the inhibition in test [1] is 7.7% (inactive); in test [3], -74% (inactive); in test [7] it was 5.86% (inactive); in test [8], 8.13% (inactive). The inhibition of aggregation in test [2] was 5% (inactive). Also, the nuclei count in test [2] was 102%; in test [3], 155%. Also, the fluorescence slope in test [4] was -0.484 (inactive); in test [6], 0.00498 (inactive). Besides, the NADPH fluorescence slope in test [5] was -1.3e-05 (inactive).
As for `COCCn1c(=O)[nH]c2cc(C(=O)NCCCN3CCN(c4ccc(F)cc4)CC3)ccc2c1=O`, the cell count in test [1] stood at 333. Also, the inhibition in test [1] is 21.3% (inactive); in test [3], -22.8% (inactive); in test [7] it was 16.2% (inactive); in test [8], 9.46% (inactive). Also, the inhibition of aggregation in test [2] is -5.1% (inactive). Besides, the values for the nuclei count in test [2] and in test [3] were 107% and 111%, respectively. The fluorescence slope in test [4] is -0.472 (inactive); in test [6], 0.00483 (inactive). The NADPH fluorescence slope in test [5] was -3.1e-05 (inactive).
As to `COc1ccc(CCNS(=O)(=O)c2ccc3c(c2)OCCO3)cc1`, in test [1], the cell count is 361. Besides, the inhibition in test [1] was 4.2% (inactive); in test [3] it was 33.5% (inactive); in test [7], 14.6% (inactive); in test [8] it was 16.5% (inactive). In addition, the inhibition of aggregation in test [2] was 2.3% (inactive). Moreover, the figures for the nuclei count in test [2] and in test [3] were 102% and 106%, respectively. In addition, the results for the fluorescence slope in test [4] and in test [6] were -0.466 (inactive) and 0.00491 (inactive), respectively. In test [5], the NADPH fluorescence slope was -3.5e-05 (inactive).
Consider `Cc1c(Br)c(C(F)(F)F)nn1CC(=O)NCCN1CCOCC1`, for which the cell count in test [1] was 412. The inhibition is 1.6% (inactive) in test [1], -39.7% (inactive) in test [3], 1.54% (inactive) in test [7] and 21.8% (inactive) in test [8]. Besides, the inhibition of aggregation in test [2] was 0.2% (inactive). Moreover, the nuclei count in test [2] is 86.5%; in test [3], 114%. Also, the figures for the fluorescence slope in test [4] and in test [6] were -0.553 (inactive) and 0.00496 (inactive), respectively. Further, the NADPH fluorescence slope in test [5] is -5.2e-05 (inactive).
As to `C=C(C)Cn1c(SCC)nc2ccccc2c1=O`, in test [1], the cell count turned out to be 399. Also, the inhibition in test [1] was -5% (inactive); in test [3], -26.7% (inactive); in test [7], 9.69% (inactive); in test [8], 22.7% (inactive). Besides, the inhibition of aggregation in test [2] is 13.5% (inactive). The nuclei count came out at 98.7% in test [2] and 94.5% in test [3]. For the same compound, the fluorescence slope was -0.454 (inactive) in test [4] and 0.0055 (inactive) in test [6]. In test [5], the NADPH fluorescence slope is -0.000357 (inactive).
`Cc1ccccc1NC(=O)c1ccccc1`: the cell count in test [1] amounted to 373. Moreover, the inhibition was 1.7% (inactive) in test [1], -49.6% (inactive) in test [3], 1.39% (inactive) in test [7] and -13% (inactive) in test [8]. Further, the inhibition of aggregation in test [2] is 13.2% (inactive). The nuclei count was 104% in test [2] and 110% in test [3]. The values for the fluorescence slope in test [4] and in test [6] were -0.469 (inactive) and 0.00509 (inactive), respectively. The NADPH fluorescence slope in test [5] is 2.1e-05 (inactive).
As to `Cn1c(=O)oc2cc(S(=O)(=O)N3CCC(C(=O)Nc4ccc(OC(F)(F)F)cc4)CC3)ccc21`, the cell count in test [1] stood at 261. The inhibition in test [1] was 6.9% (inactive); in test [3] it was -19.6% (inactive); in test [7], 12.1% (inactive); in test [8], 17% (inactive). Also, the inhibition of aggregation in test [2] was 19.4% (inactive). Further, the nuclei count in test [2] amounted to 103%; in test [3] it was 75.1%. The fluorescence slope was -0.572 (inactive) in test [4] and 0.00653 (inactive) in test [6]. Besides, in test [5], the NADPH fluorescence slope was -1.9e-05 (inactive).
As for `Cn1c(SC/C=C/c2ccccc2)nnc1-c1cnccn1`, the cell count in test [1] worked out at 630. Also, the inhibition is 1.1% (inactive) in test [1], 6.2% (inactive) in test [3], -12.1% (inactive) in test [7] and -35% (inactive) in test [8]. In addition, the inhibition of aggregation in test [2] is -4.5% (inactive). Also, the nuclei count came to 114% in test [2] and 95.1% in test [3]. For the same compound, the fluorescence slope is -0.572 (inactive) in test [4] and 0.00503 (inactive) in test [6]. The NADPH fluorescence slope in test [5] was 2.7e-05 (inactive).
Turning to `O=C(O)c1c[nH]c2ccc(S(=O)(=O)N3CCN(c4ccc(F)cc4)CC3)cc2c1=O`, the cell count in test [1] worked out at 423. For the same compound, the inhibition in test [1] was -1.1% (inactive); in test [3] it was -183% (inactive); in test [7] it was 1.85% (inactive); in test [8] it was 0.478% (inactive). Further, the inhibition of aggregation in test [2] was 20.5% (inactive). The nuclei count amounted to 87.5% in test [2] and 101% in test [3]. Further, the results for the fluorescence slope in test [4] and in test [6] were -0.566 (inactive) and 0.00349 (inactive), respectively. In test [5], the NADPH fluorescence slope was 2e-06 (inactive).
Turning to `Oc1cccc2ccc(Nc3ccccn3)nc12`, the cell count in test [1] turned out to be 583. Besides, the inhibition in test [1] is -9.7% (inactive); in test [3], 11.4% (inactive); in test [7] it was 11% (inactive); in test [8], 97.5% (active). For the same compound, the inhibition of aggregation in test [2] was -24.8% (inactive). Further, the nuclei count came out at 82.5% in test [2] and 99.8% in test [3]. For the same compound, the fluorescence slope is -0.563 (inactive) in test [4] and 0.0033 (inactive) in test [6]. Further, in test [5], the NADPH fluorescence slope is -3.9e-05 (inactive).
On to `Cc1nc(=S)n(-c2ccccc2)[nH]1`, for which, in test [1], the cell count is 638. Further, the inhibition in test [1] is -5% (inactive); in test [3], -31.2% (inactive); in test [7], 11.3% (inactive); in test [8], 10.6% (inactive). In addition, the inhibition of aggregation in test [2] is 16.1% (inactive). Also, the nuclei count amounted to 113% in test [2] and 120% in test [3]. Besides, the results for the fluorescence slope in test [4] and in test [6] were -0.538 (inactive) and 0.00665 (inactive), respectively. Moreover, in test [5], the NADPH fluorescence slope was -1.9e-05 (inactive).
`CCOC(=O)c1[nH]c(C)c(C(=O)Nc2cc(OC)ccc2OC)c1C`: in test [1], the cell count worked out at 671. In addition, the inhibition in test [1] was -5.9% (inactive); in test [3], -153% (inactive); in test [7], 30.4% (inactive); in test [8], 51.4% (active). Further, the inhibition of aggregation in test [2] was -3.7% (inactive). For the same compound, the nuclei count in test [2] was 2.5%; in test [3], 111%. In addition, the values for the fluorescence slope in test [4] and in test [6] were -0.415 (inactive) and 0.00644 (inactive), respectively. Moreover, the NADPH fluorescence slope in test [5] is 4.7e-05 (inactive).
`O=C1CC(C(=O)Nc2ccccc2)C2(CCCC2)O1` (centres undefined): the cell count in test [1] came out at 425. The inhibition in test [1] is 6% (inactive); in test [3] it was -80.4% (inactive); in test [7], 4.72% (inactive); in test [8], 6.07% (inactive). The inhibition of aggregation in test [2] is 2.4% (inactive). Moreover, the figures for the nuclei count in test [2] and in test [3] were 106% and 110%, respectively. Besides, the fluorescence slope in test [4] is -0.569 (inactive); in test [6], 0.00631 (inactive). In test [5], the NADPH fluorescence slope is -5.8e-05 (inactive).
As for `CCCn1c(SCC(=O)Nc2nnc(-c3ccccc3)s2)nnc1-c1ccccn1`, the cell count in test [1] was found to be 591. The inhibition in test [1] is -5.1% (inactive); in test [3], 7% (inactive); in test [7] it was -15.8% (inactive); in test [8], -30% (inactive). The inhibition of aggregation in test [2] is 14.9% (inactive). For the same compound, the nuclei count in test [2] worked out at 45.4%; in test [3] it was 105%. In addition, the fluorescence slope in test [4] is -0.376 (inactive); in test [6], 0.00563 (inactive). For the same compound, the NADPH fluorescence slope in test [5] was 1.2e-05 (inactive).
